# According to ChEMBL document CHEMBL4152372, “Novel autophagy modulators: Design and synthesis of (+)-epogymnolactam analogues and structure-activity relationship” (Bioorg Med Chem, 2018):
# Active and inactive are the calls of the source. The calls are words filed in the database; no cut-off is given here.
# Key:
# [1] = system: NIH3T3; assay: Induction of autophagy in mouse NIH/3T3 cells assessed as increase in LC3-2 to LC3-1 ratio after 4 hrs by immunoblot analysis; assay type: functional, cell-based
# In short: (§1)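 Mouse embryo NIH3T3 fibroblasts seeded at 3.3 × 10^5 cells/ml at 37°C, 5% CO2; after 24 h the medium was changed and compounds added in DMSO at 25, 50 or 100 μM final. Controls were DMSO vehicle and 5 μM rapamycin. After 4 h at 37°C, cells were lysed in RIPA buffer and run on SDS-PAGE. Blots were probed for LC3, p62 and actin, and band signal ratios were quantified. Mean ± SD of triplicate.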
# [2] = system: NIH3T3; assay: Induction of autophagy in mouse NIH/3T3 cells assessed as increase in LC3-2 to actin ratio after 4 hrs by immunoblot analysis; assay type: functional, cell-based; in short: as §1
# [3] = system: NIH3T3; assay: Cytotoxicity against mouse NIH/3T3 cells assessed as reduction in cell viability at 25 to 100 uM after 4 hrs by CCK8 assay; assay type: cell-based; settings: nih3t3, 4 h
# In short: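 NIH3T3 cells counted by trypan blue exclusion, set to 0.53 × 10^4 cells/ml, and dosed at 25, 50 or 100 μM final (DMSO 0.1%). After 4 h at 37°C under CO2, CCK-8 reagent was added and incubation continued […]. Viable cells were read as OD450 against the DMSO control, mean ± SD of triplicate.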
# [4] = system: NIH3T3; assay: Induction of apoptosis in mouse NIH/3T3 cells assessed as cell shrinkage at 100 uM measured after 4 hrs; assay type: functional, cell-based
# [5] = system: NIH3T3; assay: Induction of autophagy in mouse NIH/3T3 cells assessed as upregulation of p62 expression after 4 hrs by immunoblot analysis; assay type: functional, cell-based; in short: as §1
# [6] = system: NIH3T3; assay: Inhibition of autophagy in mouse NIH/3T3 cells assessed as decrease in LC3-2 to LC3-1 ratio after 4 hrs by immunoblot analysis; assay type: functional, cell-based
# In short: (§2)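 NIH3T3 mouse embryo fibroblasts seeded at 3.3 × 10^5 cells/ml, cultured 24 h at 37°C/5% CO2, medium changed, then given compound in DMSO at final 25, 50, 100 μM for 4 h at 37°C. DMSO vehicle control; 5 μM rapamycin positive control. Cells lysed in RIPA, SDS-PAGE immunoblot for LC3, SQSTM1/p62, actin; band signals quantified as relative ratios. Mean ± SD of triplicates.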
# [7] = system: NIH3T3; assay: Inhibition of autophagy in mouse NIH/3T3 cells assessed as decrease in LC3-2 to actin ratio after 4 hrs by immunoblot analysis; assay type: functional, cell-based; in short: as §2
# [8] = system: NIH3T3; assay: Induction of apoptosis in mouse NIH/3T3 cells assessed as cell shrinkage at 50 to 100 uM measured after 4 hrs; assay type: functional, cell-based
# [9] = system: NIH3T3; assay: Induction of autophagy in mouse NIH/3T3 cells assessed as upregulation of p62 expression at 25 to 100 uM after 4 hrs by immunoblot analysis; assay type: functional, cell-based; in short: as §2
# [10] = system: NIH3T3; assay: Induction of autophagy in mouse NIH/3T3 cells assessed as increase in LC3-2 to LC3-1 ratio at 25 to 100 uM after 4 hrs by immunoblot analysis; assay type: functional, cell-based; in short: as §1
# [11] = system: NIH3T3; assay: Induction of autophagy in mouse NIH/3T3 cells assessed as increase in LC3-2 to actin ratio at 25 to 100 uM after 4 hrs by immunoblot analysis; assay type: functional, cell-based; in short: as §1
# [12] = system: NIH3T3; assay: Modulation of autophagy in mouse NIH/3T3 cells assessed as effect on LC3-2 to LC3-1 ratio at 25 to 100 uM after 4 hrs by immunoblot analysis; assay type: functional, cell-based; in short: as §1
# [13] = system: NIH3T3; assay: Modulation of autophagy in mouse NIH/3T3 cells assessed as effect on LC3-2 to actin ratio at 25 to 100 uM after 4 hrs by immunoblot analysis; assay type: functional, cell-based; in short: as §1
# [14] = system: NIH3T3; assay: Modulation of autophagy in mouse NIH/3T3 cells assessed as effect on p62 expression at 25 to 100 uM after 4 hrs by immunoblot analysis; assay type: functional, cell-based; in short: as §1
# [15] = system: NIH3T3; assay: Induction of autophagy in mouse NIH/3T3 cells assessed as upregulation of p62 expression after 6 hrs by immunoblot analysis; assay type: functional, cell-based
Compound,Activity [3],Activity [10],Activity [11],further results
CCCCCCC(=O)[C@H]1O[C@H]1C(N)=O,Toxic,–,–,Activity [1]: Dose-dependent effect; Activity [2]: Dose-dependent effect; Activity [4]: Active; Activity [5]: Dose-dependent effect
CCCCCCCCC(=O)[C@H]1O[C@H]1C(N)=O,Toxic,–,–,inhibition [6]: Dose-dependent effect; inhibition [7]: Dose-dependent effect; Activity [8]: Active; Activity [9]: Active
CCCCC(=O)CCC(N)=O,–,inactive,inactive,–
C/C=C/C/C=C/CCC(=O)[C@H]1O[C@H]1C(N)=O [CERULENIN],Toxic,–,–,inhibition [6]: Dose-dependent effect; inhibition [7]: Dose-dependent effect; Activity [9]: Active
CCCC[C@]1(OC)NC(=O)[C@@H]2O[C@@H]21,–,inactive,inactive,–
CCCCC1(O)NC(=O)[C@H]2O[C@H]21 (stereo partly drawn),–,inactive,inactive,–
CCCC[C@@H](O)[C@H]1O[C@H]1C(N)=O,–,inactive,inactive,–
CCCCCCCCCCC(=O)[C@H]1O[C@H]1C(N)=O,Toxic,–,–,Activity [12]: inactive; Activity [13]: inactive
CCCCC(=O)[C@H]1O[C@H]1C(=O)N(C)C,–,inactive,inactive,–
CCCC[C@@]1(O)NC(=O)[C@@H]2O[C@@H]21,Toxic,Active,Active,Activity [8]: inactive; Activity [14]: inactive; Activity [15]: Active
